Legend:
frog = assay: concentration in embryo medium after dosing; conditions: dosed: musk moskene, 400 ug/L embryo medium, dermal, duration: 10 days, xenopus laevis
How it was run: (§1)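 Sampling and analytical methods are those of each source and frequently went unreported. The concentration-versus-time and amount-versus-time points were compiled from published in vivo toxicokinetic studies and two structured collections. Most were digitised from plot screenshots with WebPlotDigitizer, with others copied from tables, in the reported units.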

rat [1] = assay: concentration in blood after dosing; conditions: dosed: benzene, 40000 ppm, dermal, duration: 4 hr, male, F344
rat [2] = assay: concentration in blood after dosing; conditions: dosed: benzene, 40000 ppm, dermal, duration: 4 hr, male, F344; remark: listed apart in the source
rat [3] = assay: concentration in adipose after dosing; conditions: dosed: benzene, 190 ppm, inhalation, duration: 6 hr, male, Fisher
rat [4] = assay: concentration in blood after dosing; conditions: dosed: benzene, 40000 ppm, dermal, duration: 4 hr, male, F344; remark: listed apart in the source
rat [5] = assay: concentration in blood after dosing; conditions: dosed: benzene, 40000 ppm, dermal, duration: 4 hr, male, F344; remark: listed apart in the source
rat [6] = assay: concentration in blood after dosing; conditions: dosed: benzene, 40000 ppm, dermal, duration: 4 hr, male, F344; remark: listed apart in the source
rabbit = assay: concentration in blood after dosing; conditions: dosed: hexachlorocyclohexane, 25 mg/kg, oral, female
How it was run: as §1

Rat [7] = assay: concentration in urine after dosing; conditions: dosed: dibromoacetic acid, 40 mg/kg, oral, Male, F344
Rat [8] = assay: concentration in urine after dosing; conditions: dosed: dibromoacetic acid, 100 mg/kg, oral, Male, F344
Rat [9] = assay: concentration in urine after dosing; conditions: dosed: dibromoacetic acid, oral, Male, F344
Rat [10] = assay: concentration in urine after dosing; conditions: dosed: dibromoacetic acid, 40 mg/kg, oral, Male, F344; remark: listed apart in the source
Rat [11] = assay: concentration in urine after dosing; conditions: dosed: dibromoacetic acid, 100 mg/kg, oral, Male, F344; remark: listed apart in the source
human [12] = assay: concentration in urine after dosing; conditions: dosed: benzene, 30 mg/m^3, inhalation, duration: 4 hr, male
How it was run: as §1

human [13] = assay: concentration in urine after dosing; conditions: dosed: benzene, 30 mg/m^3, inhalation, duration: 4 hr, male; remark: listed apart in the source
How it was run: as §1

human [14] = assay: concentration in urine after dosing; negative times count back from the end of exposure; conditions: dosed: benzene, 30 mg/m^3, inhalation, duration: 4 hr, male
How it was run: as §1

Rat [15] = assay: concentration in plasma after dosing; conditions: dosed: Free Carbon disulfide, iv, Male, F344
Rat [16] = assay: concentration in plasma after dosing; conditions: dosed: Free Carbon disulfide, 10 mg/kg, iv, Male, F344
Rat [17] = assay: concentration in plasma after dosing; conditions: dosed: Free Carbon disulfide, 50 mg/kg, iv, Male, F344
Rat [18] = assay: concentration in plasma after dosing; conditions: dosed: Free Carbon disulfide, 50 mg/kg, iv, Male, F344; remark: listed apart in the source
Rat [19] = assay: concentration in plasma after dosing; conditions: dosed: Free Carbon disulfide, 10 mg/kg, iv, Male, F344; remark: listed apart in the source

Cc1c([N+](=O)[O-])cc2c(c1[N+](=O)[O-])C(C)(C)CC2(C)C [musk moskene]
frog
Conditions	concentration in embryo medium [µg/L]
0.1638 h	353
0.2136 h	293
0.2621 h	670
95.89 h	46.5
168.63 h	226
240 h	175
240.21 h	290
240.24 h	222

c1ccccc1 [benzene]
Conditions	concentration in adipose [mg/L]	concentration in blood [µg/mL]
rat [1], 0.5 h	–	7.85
rat [1], 1 h	–	8.9
rat [1], 2 h	–	10.1
rat [1], 3 h	–	10.7
rat [1], 4 h	–	11.4
rat [2], 0.5 h	–	7.38
rat [2], 1 h	–	8.53
rat [2], 2 h	–	8.05
rat [2], 3 h	–	10.4
rat [2], 4 h	–	11.7
rat [3], 0.4898 h	7.58	–
rat [3], 0.99 h	19.5	–
rat [3], 1.49 h	27.5	–
rat [3], 1.989 h	34.6	–
rat [3], 3.993 h	106	–
rat [3], 5.974 h	159	–
rat [3], 6.485 h	181	–
rat [3], 6.98 h	142	–
rat [3], 7.478 h	126	–
rat [3], 8.014 h	95.9	–
rat [3], 8.509 h	63.8	–
rat [3], 8.999 h	70.4	–
rat [3], 10 h	41.5	–
rat [3], 11.99 h	13.4	–
rat [3], 15 h	8.14	–
rat [4], 0.5 h	–	10
rat [4], 1 h	–	9.65
rat [4], 2 h	–	9.69
rat [4], 3 h	–	12.3
rat [4], 4 h	–	10.2
rat [5], 0.5 h	–	7.67
rat [5], 1 h	–	8.22
rat [5], 2 h	–	9.71
rat [5], 3 h	–	10.6
rat [5], 4 h	–	11.1
rat [6], 0.5 h	–	8.34
rat [6], 1 h	–	10.3
rat [6], 2 h	–	13.1
rat [6], 3 h	–	12.3
rat [6], 4 h	–	11.5

ClC1C(Cl)C(Cl)C(Cl)C(Cl)C1Cl (stereo not drawn) [hexachlorocyclohexane]
rabbit
Conditions	concentration in blood [µg/mL]
168 h	9.22
336 h	12.3
504 h	18.4
672 h	24.6
840 h	33.8
1008 h	39.9
1176 h	46.1
1344 h	52.2
1512 h	58.4
1680 h	64.5
1848 h	70.7
2016 h	86

O=CC(=O)O [Glyoxylic acid]
concentration in urine [µg/mL]
Conditions	0 h	2 h	4 h	8 h	24 h	48 h
Rat [7]	18.4	11.9	–	–	35.6	37.9
Rat [8]	27.4	20.7	28.6	31.2	28.8	47.9
Rat [10]	22.3	–	–	20.7	36.1	34.3
Rat [11]	16.1	–	25.1	–	30.9	34.3

concentration in urine [µg/mL], Rat [9]
Conditions	0 h	4 h	8 h	24 h	48 h
40 mg/kg	29.8	13.2	27	31.8	26.3
100 mg/kg	20.5	25.6	–	30.4	54.8

Oc1ccccc1 [phenol]
Conditions	concentration in urine [µmol/L]
human [12], 0 h	61.4
human [12], 2 h	82.2
human [12], 4 h	186
human [12], 5.939 h	193
human [12], 8 h	143
human [12], 10 h	129
human [12], 12.06 h	109
human [12], 14.36 h	102
human [12], 15.52 h	80.2
human [12], 23.33 h	176
human [12], 26.24 h	68.4
human [12], 37.03 h	45.6
human [12], 38.55 h	45
human [12], 46.55 h	87.7
human [12], 47.52 h	141
human [12], 52 h	95.1
human [13], 0 h	72.9
human [13], 2 h	113
human [13], 4 h	226
human [13], 6 h	207
human [13], 8 h	143
human [13], 10 h	180
human [13], 12.06 h	144
human [13], 14 h	87.1
human [13], 20.36 h	70.2
human [13], 24.06 h	112
human [13], 27.03 h	80.5
human [13], 32 h	82.7
human [13], 38.06 h	73.4
human [13], 42.55 h	45.5
human [13], 47.58 h	65.6
human [13], 52.48 h	50.5
human [14], 0 h	314
human [14], 1.939 h	244
human [14], 4 h	187
human [14], 6.061 h	200
human [14], 8 h	99.3
human [14], 10.06 h	114
human [14], 18 h	121
human [14], 24.55 h	51
human [14], 30 h	39.3
human [14], 34.12 h	38
human [14], 42.3 h	38.5
human [14], 50.48 h	52.2

human [14], during exposure
Conditions	concentration in urine [µmol/L]
-4 h	23.7
-2.061 h	124

S=C=S [Free Carbon disulfide]
concentration in plasma [µg/g], Rat [15]
Conditions	0.05 h	1 h	2 h	5 min	10 min	20 min	40 min
10 mg/kg	5	–	–	1.9	1.2	0.8	–
50 mg/kg	13.1	1.6	0.9	8.3	6.4	6.8	4.2

concentration in plasma [µg/g]
Conditions	0.05 h	1 h	5 min	10 min	20 min	40 min
Rat [16]	4.2	–	2.5	1.4	0.7	–
Rat [17]	20.2	2	15.9	9.5	5.6	2.6
Rat [18]	21.2	1.2	11	6.6	4.9	1.8
Rat [19]	5.8	–	7.9	1.4	–	–

Reference: EPA's CvTdb concentration-time database
